Sampled rows, rich in hits. Any-hit rate of the full collection: about 1.8%.
hiPSC survival: increases survival of single human iPS cells. survival enhancement, % at 20 µM. AID 602274. 0.044% of 360,000 active. hiPSC single-cell survival, ATPlite luminescence; 100% = ROCK inhibitor wells, 0% = DMSO; in the data active = survival enhancement above about 18%;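 also: cells exposed to compounds for 16 hours before the ATP read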
TbMetRS inhib: blocks T. brucei methionyl-tRNA synthetase activity; purified T. brucei MetRS, ATP depletion, Kinase-Glo luminescence; inhibition, % at 11.9 µM; 0.4% of 360,000 active;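 active = inhibition above a per-plate cutoff of the control wells' mean inhibition plus 3 SD, cut at about 5.5% in these data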;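 also: 0% = DMSO wells median and 100% = median of wells with control inhibitor compound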
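Dosing: 11.9 µM single point; system: parasite MetRS enzyme; technique: luminescence of leftover ATP; times: 15 min enzyme-compound preincubation, 2 h reaction, 10 min detection, 25 °C; replicates: each compound tested once; read-out basis: percent inhibition relative to median high and low control wells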
PREPL inh: human PREPL enzyme inhibition | inhibition, % at 5.96 µM | recombinant PREPL, fluorescence polarization activity-based probe | 0.68% of 320,000 active; in the data active = inhibition above about 43%;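 also: 0% = enzyme with DMSO and 100% = wells lacking enzyme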
Target sequence (Q4J6C6 whole entry, looked up): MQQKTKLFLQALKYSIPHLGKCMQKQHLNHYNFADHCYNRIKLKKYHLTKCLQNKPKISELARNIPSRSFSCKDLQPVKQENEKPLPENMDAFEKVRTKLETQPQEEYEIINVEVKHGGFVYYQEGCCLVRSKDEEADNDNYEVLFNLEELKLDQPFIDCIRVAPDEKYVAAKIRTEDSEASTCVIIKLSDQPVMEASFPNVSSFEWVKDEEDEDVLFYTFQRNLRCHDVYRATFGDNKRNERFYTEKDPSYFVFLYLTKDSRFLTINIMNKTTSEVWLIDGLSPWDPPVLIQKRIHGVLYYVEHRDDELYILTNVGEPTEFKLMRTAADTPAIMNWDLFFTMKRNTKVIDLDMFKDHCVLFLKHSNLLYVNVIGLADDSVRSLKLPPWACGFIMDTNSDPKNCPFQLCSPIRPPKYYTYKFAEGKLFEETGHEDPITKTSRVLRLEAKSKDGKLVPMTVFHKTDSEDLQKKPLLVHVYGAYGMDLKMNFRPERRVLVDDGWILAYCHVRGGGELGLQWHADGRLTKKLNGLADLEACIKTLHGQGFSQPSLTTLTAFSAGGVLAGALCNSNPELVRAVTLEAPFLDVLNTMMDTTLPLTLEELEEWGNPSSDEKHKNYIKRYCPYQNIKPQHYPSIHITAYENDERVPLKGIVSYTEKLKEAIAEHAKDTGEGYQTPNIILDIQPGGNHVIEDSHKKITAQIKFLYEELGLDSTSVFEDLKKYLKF
SKN-1 inh: blocks SKN-1 activity in C. elegans; C. elegans VP596 Pgst-4::GFP/RFP ratio, acrylamide-induced, 24 h; inhibition, % at 21.8 µM; 0.49% of 360,000 active;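 active = interference check ratio from 0.5 to 1.5 plus GFP to RFP signal ratio inhibition reaching or exceeding a fixed threshold, cut at about 30% in these data, passing the limit was not always enough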
E coli Lon inh: E. coli protease La inhibition. P0A9M0. purified E. coli Lon protease, fluorescence polarization. inhibition, % at 7.94 µM. 0.42% of 360,000 active. AID 602123; in the data active = inhibition above about 13%, passing the limit was not always enough;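 also: 0% = enzyme with probe and DMSO and 100% = no enzyme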
MT1-MMP act inh: blocks activation of human MT1-MMP. P50281. HT1080 RFP-PRO-GFP cells, GFP/RFP ratio fluorescence, overnight; percent of plate control window, DMSO zero. GFP/RFP ratio change, % at 20 µM. 0.061% of 360,000 active;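 active = GFP/RFP ratio change of at least 30% with cell ATP level not reduced by more than half and red fluorescence within 50% of control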
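Assay system: HT1080 RFP-PRO-GFP cells | Dosing: 20 µM single dose, 1% DMSO | Incubation: Cells overnight before dosing, compound overnight, 37 °C, 5% CO2 | Evaluation: GFP/RFP fluorescence ratio | Control set: DMSO-only wells and HT1080 RFP-L50D-GFP cell wells as references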
TbMetRS confirm: confirmation of Trypanosoma brucei MetRS inhibitors; shares compounds with TbMetRS inhib; T. brucei MetRS enzyme, luminescence (ATP depletion); inhibition, % at 11.9 µM; 93% of 1,400 active; in the data active = inhibition above about 7%
Jurkat tox: Jurkat T cell cytotoxicity for MetRS hits | shares compounds with TbMetRS inhib | Jurkat cells viability, ATP luminescence | inhibition, % at 8.3 µM | 12% of 1,400 active | AID 624413; in the data active = inhibition above about 15%;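 also: 0% = vehicle and 100% = reference inhibitor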
TbMetRS FP orth: inhibits T. brucei methionyl tRNA synthetase in orthogonal FP test; shares compounds with TbMetRS inhib; purified T. brucei MetRS, fluorescence polarization; inhibition, % at 11.9 µM; 44% of 1,400 active; AID 651607; in the data active = inhibition above about 17%;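 also: 0% = vehicle wells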
An asterisk follows results filed as active; x = not tested or not shown.

SMILES	hiPSC survival	TbMetRS inhib	PREPL inh	SKN-1 inh	E coli Lon inh	MT1-MMP act inh	TbMetRS confirm	Jurkat tox	TbMetRS FP orth
CN(CC(=O)Nc1ccc(Cl)cc1)C(=O)CCc1ccccc1	0	20*	-15	-1	-5	-2	39*	-5	18*
CC/C(O)=C1\C(=O)CCCC1=NCc1nc2ccccc2[nH]1	1	8.9*	6	11	-7	4	16*	2	5
CCOC(=O)C1=C(CC)Nc2ccccc2N=C1NC(=O)Nc1ccc(Cl)c(Cl)c1	-2	37*	-18	27	2	-13	97*	17*	117*
NC(=S)NNc1cc(Cl)cc(Cl)c1	-1	8.1*	-10	14	-12	19	18*	1	10
Cc1c(C)n(Cc2ccccc2)c2ccc(C(=O)NCCN3CCOCC3)cc12	-1	0	-5	8	-4	7	x	x	x
C[C@@H]1C=C(C(=O)NCc2nc3ccccc3[nH]2)O[C@H](OCCCCO)C1	-2	4	4	0	-2	-1	x	x	x
C[C@@H]1CN([C@@H](C)CO)C(=O)c2cc(NC(=O)Nc3ccccc3)ccc2O[C@@H](C)CCCCO[C@H]1CN(C)C(=O)Nc1ccc(C(F)(F)F)cc1	-1	18*	x	-1	1	6	22*	3	15
Cc1cc(C)c(O)c(-c2cc(C(=O)NCCc3ccc(S(N)(=O)=O)cc3)[nH]n2)c1	0	5.7*	20	-8	2	7	15*	4	17*
COc1cccc(NC(=O)C(C#N)Cc2ccncc2)c1 (centres undefined)	0	16*	10	18	-7	-6	1	3	3
O=C(N/N=C\c1ccc(-c2ccccc2[N+](=O)[O-])o1)C1COc2ccccc2O1 (centres undefined)	-1	0	25	4	-6	-2	x	x	x
Cc1cccc(OCCCC(=O)Nc2ccc(Br)cc2)c1	-2	34*	-34	-17	-5	12	45*	0	34*
CCc1cc(=O)oc2cc(C)cc(OC(C)C(=O)NC(Cc3c[nH]c4ccc(O)cc34)C(=O)O)c12 (centres undefined)	1	5.8*	0	20	-2	3	13*	-6	5
COCCNC(=O)CS(=O)(=O)Cc1nc(-c2ccc(C)cc2)oc1C	1	0	-7	-5	-5	0	x	x	x
CC(C)(C)[C@@H]1C=C(C(=O)N2CCN(Cc3ccc4c(c3)OCO4)CC2)O[C@H](OCc2ccc(CO)cc2)C1	5	0	25	18	5	0	x	x	x
Clc1ccc(OCc2nnc(SCc3nnc(-c4ccccc4)o3)o2)c(Cl)c1	-3	6.7*	-43	-12	-6	3	17*	0	5
Cc1ccc(S(=O)(=O)Nc2ccc(Cl)cc2O)cc1	x	-1	x	0	x	-1	x	x	x
O=C(Nc1cccc(/C=C/c2ccccn2)c1)c1ccc(-n2cncn2)c([N+](=O)[O-])c1	0	23*	31	11	-2	-3	62*	22*	55*
CCc1ccc(NC(=O)c2ccc(OC)c([N+](=O)[O-])c2)cc1	2	1	6	-2	2	4	x	x	x
Brc1ccc(-n2c(SCc3nc4ccccc4[nH]3)nnc2-c2ccncc2)cc1	3	27*	4	19	-16	1	42*	1	16
CN(c1ccccc1)S(=O)(=O)c1cccc(NC(=O)CN2CCCc3ccccc32)c1	1	0	16	3	-11	-10	x	x	x
CN(CCC(=O)Nc1ccc(Cl)cc1)Cc1ccccc1	0	14*	-10	5	-6	0	31*	8	15
CCCCn1c(NC(=O)c2ccc(Br)o2)c(S(=O)(=O)c2ccccc2)c2nc3ccccc3nc21	0	6.0*	3	10	3	-20	11*	1	1
CC1CCCCC1n1c(=S)[nH]c2ccccc2c1=O (centres undefined)	0	1	-3	7	-4	2	x	x	x
O=C(NN1C(=O)/C(=C/c2ccc(O)cc2)SC1=S)c1cccc(O)c1	1	6.7*	-53	-4	-375	-79	14*	8	24*
CC(C)(C)N(CC(=O)NC1CCCCC1)C(=O)CS(=O)CC(=O)Nc1ccc(F)cc1 (centres undefined)	0	0	6	12	4	5	x	x	x
SMILES	hiPSC survival	TbMetRS inhib	PREPL inh	SKN-1 inh	E coli Lon inh	MT1-MMP act inh	TbMetRS confirm	Jurkat tox	TbMetRS FP orth
O=C(NCCCCCCNC(=O)c1ccccc1O)c1ccccc1O	0	6.7*	7	6	3	-1	14*	8	6
O=C(CN1C(=O)c2ccccc2S1(=O)=O)NCc1ccco1	-1	0	0	-21	-5	-4	x	x	x
Clc1ccccc1-c1ccc2ncnc(NCc3ccc4c(c3)OCO4)c2c1	-2	26*	-16	15	-9	4	32*	-2	22*
O=C(CN1C(=O)/C(=C2/SC(=S)N(CCS(=O)(=O)O)C2=O)c2ccccc21)Nc1cccc(C(F)(F)F)c1	-2	42*	28	14	9	1	14*	5	2
Cc1ccc(S(=O)(=O)N/N=C/c2ccc(OCC(=O)Nc3ccccc3Cl)cc2)cc1	1	0	-12	11	-1	2	x	x	x
O=C1CC(N2CCN(c3ccc(O)cc3)CC2)C(=O)N1Cc1cccs1 (centres undefined)	-3	-1	30	11	0	2	x	x	x
CC(=O)N1N=C(c2ccc(C)cc2)OC1c1ccc(C(C)C)cc1 (centres undefined)	-1	0	-28	8	-4	2	x	x	x
CC(C)CN(C(=O)COC(=O)CCC(=O)c1ccc(Cl)cc1)c1c(N)n(Cc2ccccc2)c(=O)[nH]c1=O	0	-1	-8	1	-21	-1	x	x	x
O=C(Nc1ccccc1Cl)c1ccc(-n2cccn2)c([N+](=O)[O-])c1	3	4	-2	4	-3	0	x	x	x
O=C(NCc1cc(Cl)cc(Cl)c1)c1ccc2nc([C@H]3C[C@H](O)[C@@H](CO)O3)[nH]c2c1	-2	22*	x	11	1	2	49*	-2	33*
COc1ccccc1N1CCN(c2ncnc3n[nH]c(Br)c23)CC1	2	0	x	12	6	-3	x	x	x
O=C(CSc1nccn1-c1ccc(Cl)cc1)NCc1ccc2c(c1)OCO2	0	0	-2	-13	-6	2	x	x	x
COCCCNC(=S)NNC(=O)c1ccc(S(=O)(=O)N2CCC(C)CC2)cc1	2	59*	-4	4	3	1	80*	3	50*
CCc1nc2ccc(C(=O)NCCCn3ccnc3)cn2c1N(C)C(=O)c1cccc(OC)c1	0	0	x	-1	2	4	x	x	x

Compound activity (PubChem)
